Screening data deposited in PubChem BioAssay by The Scripps Research Institute Molecular Screening Center.
Compounds with a hit are over-represented: about 1.6% of the library has one in this group of screens.
TCR-CD3 inh = inhibitors of human TCR-CD3 interaction | inhibition, % at 9.4 µM | AID 651800 | 0.37% of 360,000 active | TAMRA-labeled TCR probe fluorescence, biochemical;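 note: recombinant mutant TCR 2C K166C tagged with TAMRA read by polarization; 0% = receptor in buffer alone and 100% = receptor with positive control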
DAGLB inh = blocks human DAGLB lipase activity | Q8NCG7 | HEK293T DAGLB membrane lysate, EnzChek fluorogenic substrate | inhibition, % at 5.17 µM | 0.059% of 340,000 active; in the data active = inhibition above about 34%;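 note: 0% = enzyme with vehicle and 100% = wells lacking enzyme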
Target sequence (Q8NCG7 whole entry, looked up): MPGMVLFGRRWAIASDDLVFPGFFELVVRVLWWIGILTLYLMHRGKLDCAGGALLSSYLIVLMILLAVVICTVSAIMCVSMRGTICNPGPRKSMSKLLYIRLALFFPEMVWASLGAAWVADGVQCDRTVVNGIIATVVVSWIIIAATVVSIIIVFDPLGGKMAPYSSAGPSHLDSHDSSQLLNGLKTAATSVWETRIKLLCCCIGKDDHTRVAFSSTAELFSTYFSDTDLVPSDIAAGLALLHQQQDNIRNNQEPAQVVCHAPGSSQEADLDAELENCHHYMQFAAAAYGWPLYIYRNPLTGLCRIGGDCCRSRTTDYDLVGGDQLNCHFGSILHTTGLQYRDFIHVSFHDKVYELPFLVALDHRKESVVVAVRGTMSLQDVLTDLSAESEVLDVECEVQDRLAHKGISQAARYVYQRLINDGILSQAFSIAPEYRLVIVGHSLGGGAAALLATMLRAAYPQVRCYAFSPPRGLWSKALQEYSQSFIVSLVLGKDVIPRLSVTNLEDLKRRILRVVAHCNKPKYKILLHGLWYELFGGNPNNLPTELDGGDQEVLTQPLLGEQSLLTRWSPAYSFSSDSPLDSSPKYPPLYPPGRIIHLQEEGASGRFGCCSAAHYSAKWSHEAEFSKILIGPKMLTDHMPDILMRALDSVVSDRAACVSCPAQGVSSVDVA
SIAE inh = inhibitors of human sialic acid acetylesterase SIAE; AID 1053197; Q9HAT2; inhibition, % at 9.66 µM; 0.69% of 370,000 active; SIAE FP-Rh probe binding, fluorescence polarization;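 active = inhibition above a cutoff: mean of compounds within the control limits plus 3 SD of those, cut at about 17% in these data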;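 note: 0% = plate median of compound wells and 100% = probe without SIAE protein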
HTRA1 inh = HTRA1 (human) protease inhibition; recombinant HTRA1, FP-rhodamine activity-based probe, fluorescence polarization; inhibition, % at 5.96 µM; 0.5% of 340,000 active; in the data active = inhibition above about 36%;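 note: 0% = enzyme with DMSO and 100% = wells lacking enzyme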
ABHD4 inh = ABHD4 (mouse) inhibition, primary FP screen. Q8VD66. purified mABHD4, FP-Rh probe fluorescence polarization. inhibition, % at 8.92 µM. 0.54% of 370,000 active;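 active = inhibition exceeding the mean over every tested compound plus 3 SD, cut at about 30% in these data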;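 note: 0% = plate median of compound wells and 100% = S159A mutant with DMSO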
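Assay system: mouse ABHD4 enzyme, wild type / Also added: fluorescent activity-based probe FP-Rh / Doses: single nominal dose of 8.92 µM, 0.89% DMSO final / Timing: 45 min compound pre-incubation plus 60 min probe step, 25 °C / Signal: FP readout, ex 525 nm / em 598 nm / Control set: S159A mutant/DMSO as 100%, compound-well median as 0%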
BSA probe FL = interferes with TAMRA-BSA probe, flagging TCR-CD3 hits; shares compounds with TCR-CD3 inh; TAMRA-labeled BSA probe fluorescence counterscreen; inhibition, % at 9.4 µM; 10% of 1,200 active; in the data active = inhibition above about 23%;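 note: 0% = buffer low control and 100% = reference high control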
TCR-CD3 inh conf = TCR-CD3 interaction inhibition, confirmation; 48% of 1,200 active; shares compounds with TCR-CD3 inh; AID 652036; inhibition, % at 9.4 µM; TAMRA-labeled TCR probe fluorescence binding assay
* = called active by the depositor; · = not tested or not shown; ! = not active in a repeat. Cut-off read from the data, not from the text of the source, unless noted: active = inhibition above about 19%; inactive = the rest.

SMILES | TCR-CD3 inh | DAGLB inh | SIAE inh | HTRA1 inh | ABHD4 inh | BSA probe FL | TCR-CD3 inh conf
COc1ccc(N2CC(C(=O)N/N=C/c3cc([N+](=O)[O-])ccc3O)CC2=O)cc1 (stereo not drawn) | 25* | 5 | -3 | 9 | 2 | -1 | 15
Cc1ccccc1CS(=O)(=O)Cc1ccc(C(=O)Nc2cccc(Cl)c2F)o1 | · | · | -4 | · | -8 | · | ·
COc1cccc(/C=N/NC(=O)C(=O)N/N=C/c2cccc(OC)c2O)c1O | 21* | · | -2 | · | 14 | -8 | 19
Nc1ccc(C(=O)OCCc2ccccc2)cc1 | 8 | 6 | 0 | -7 | -6 | · | ·
CN(C)S(=O)(=O)c1cccc(NC(=O)COC(=O)c2cc(-c3cccc(Br)c3)nc3ccccc23)c1 | 83* | -7 | 0 | -12 | -8 | 21 | 56*
COC(=O)c1sc(NC(=O)COc2ccc(OC)cc2)nc1C | 3 | -13 | -11 | 3 | 6 | · | ·
Cc1ccccc1C(=O)Nc1nncs1 | 3 | 1 | 1 | -2 | 3 | · | ·
COC(=O)Nc1ccc(S(=O)(=O)NNC(=O)c2c(O)c3ccccc3[nH]c2=O)cc1 | 24* | 3 | -2 | -2 | -2 | -5 | 26*
Oc1ccc2ccccc2c1/C=N/Nc1ccccc1 | 4 | 1 | 9 | 12 | 21 | · | ·
COc1ccc(-c2cc(C(=O)NN=C/C(C)=C/c3ccccc3)[nH]n2)cc1 | · | · | -18 | · | -32 | · | ·
Cc1cc(C(=O)N/N=C/c2cc(Br)cc([N+](=O)[O-])c2O)c2ccccc2n1 | 41* | 15 | 14 | 11 | 44* | -10 | 43*
COC(=O)C[C@H]1CC[C@@H]2[C@H](COc3ccc(NC(=O)NCc4ccccc4)cc3C(=O)N2C)O1 | · | · | 5 | · | 12 | · | ·
COc1ccc(N2CCN(C(c3cccs3)C(C)NC(=O)C(=O)N3CCCC3)CC2)cc1 (stereo not drawn) | 20* | 2 | 9 | 3 | 6 | 1 | 1
CCCOC(c1ccccc1)(c1ccc(C(F)(F)F)cc1)C(Oc1nc(C)cc(C)n1)C(=O)O (stereo not drawn) | 2 | 14 | 2 | 7 | 21 | · | ·
Cc1cc(-c2n[nH]c(=S)n2N=Cc2ccc(-c3ccccc3)cc2)n[nH]1 | · | · | 5 | · | -1 | · | ·
COC(=O)[C@@]12CCCCC3=C1N(CCC3)C(=O)[C@H]2CC(=O)NCc1ccc(OC)c(OC)c1 | · | · | -5 | · | -2 | · | ·
COc1ccc(NC(=O)NNC(=O)c2ccc3ccccc3c2O)c(OC)c1 | 42* | 1 | 15 | 17 | 14 | -14 | 31*
COc1ccccc1C(=O)NC1CCCCN(Cc2cccc(C(F)(F)F)c2)C1=O (stereo not drawn) | · | · | -2 | · | -1 | · | ·
Cc1ccc(NS(=O)(=O)c2ccc(C(=O)NNC(=O)c3ccccc3O)cc2)cc1 | 20* | 4 | 10 | -14 | 7 | -16 | 9
COCCN(C(=O)CC1C(=O)NCCN1Cc1ccc(-c2ccccc2)cc1)C(C)C (stereo not drawn) | 24* | 2 | 4 | -5 | 15 | 10 | 6
O=C(CN1C(=O)c2ccccc2S1(=O)=O)NC1CCCC1 | 22* | -2 | 4 | 5 | 3 | -1 | 2
Cc1cc(/C=N/n2c(COc3ccccc3C)nc3ccccc3c2=O)c(O)c([N+](=O)[O-])c1 | 21* | 7 | 10 | 32 | 3 | 14 | 53*
CCN1Cc2nnn(Cc3ccccc3)c2-c2cc(F)ccc2S1(=O)=O | · | · | -1 | · | -9 | · | ·
COC(=O)[C@]12C[C@H](CC(=O)NCCCN3CCCC3=O)C(=O)N(Cc3ccc4c(c3)OCO4)C1=C[C@H](C(C)(C)C)O[C@@H]2C | 6 | · | -1 | · | 3 | · | ·
Cc1ccc(S(=O)(=O)NNC(=O)c2c(O)c3ccccc3[nH]c2=O)cc1 | 16 | -8 | 4 | 0 | -5 | · | ·
SMILES | TCR-CD3 inh | DAGLB inh | SIAE inh | HTRA1 inh | ABHD4 inh | BSA probe FL | TCR-CD3 inh conf
O=S1(=O)CCSC[C@@H](CN2CCN(c3ccccc3)CC2)N1 | 11 | · | 4 | · | 1 | · | ·
O=[N+]([O-])c1ccc(N=Nc2c(O)[nH]c3ccc(F)cc23)cc1 | -5 | 17 | -12 | 0 | 5 | · | ·
C=CCN1C(=O)[C@@H](CC(=O)NCCCN2CCCC2=O)[C@]2(C(=O)OC)CCCCC=C12 | · | · | -5 | · | -5 | · | ·
CCc1cc(Cl)c(OC)c(C(=O)NC[C@@H]2CCCN2CC)c1O | 29*! | -1 | 4 | -3 | 9 | 0 | 1
COc1ccc(CCNC(=O)CSc2ccccc2)cc1OC | -1 | 1 | 7 | -2 | -3 | · | ·
Cc1ccc(-c2c(C(=O)NC3CCCC3)oc(=O)c3ccccc23)cc1 | · | · | 4 | · | -9 | · | ·
O=c1c2c(-c3ccccc3)csc2ncn1/N=C/c1cccc([N+](=O)[O-])c1O | 29* | 9 | 1 | 3 | 14 | -14 | 31*
CC1OC(OCC2OC(Oc3c(-c4ccc(O)cc4)oc4cc(O)cc(O)c4c3=O)C(O)C(O)C2O)C(O)C(O)C1O (stereo not drawn) | 21* | 3 | 8 | 5 | 7 | -1 | 13
C/C(=N\NC(=O)c1ccc(NS(=O)(=O)c2cccs2)cc1)c1ccc(O)cc1O | 19* | 5 | 0 | 17 | 4 | -12 | 20*
CCOC(=O)Nc1ccc2c(c1)[C@]1(CC(=O)N(CC(C)C)C1c1ccccc1)C(=O)N2C (stereo partly drawn) | · | · | -4 | · | 6 | · | ·
CC(=O)NC(CC(=O)NNC(=O)c1cc2ccccc2cc1O)c1ccccc1 (stereo not drawn) | 50* | 5 | 8 | 15 | 17 | -4 | 31*
CCCCC(CCC(=O)Nc1cccc([N+](=O)[O-])c1)C(=O)O (stereo not drawn) | 2 | -2 | -1 | 8 | 10 | · | ·
Cc1[nH]c(C)c2c(=O)n(-c3ccccc3)ncc12 | 31* | -3 | -94 | -3 | -83 | 11 | 9
COc1cc2ccccc2cc1C(=O)NNC(=O)c1ccccc1O | 34* | 11 | 0 | 27 | 10 | -6 | 25*
COc1c2occc2cc2ccc(=O)oc12 | 7 | -3 | -2 | -6 | -3 | · | ·
COc1ccc(/C(C)=N/NC(=O)c2cccc(S(=O)(=O)N3CCCC3)c2)c(O)c1 | 34* | 6 | 15 | 16 | 16 | -17 | 20*
Cc1ccc(N2CC(C(=O)NCc3cccs3)CC2=O)cc1C (stereo not drawn) | -6 | -2 | 16 | 2 | -2 | · | ·
Cc1ccc(C2CC(c3cccs3)=NN2C(=O)CSc2nc3ccccc3o2)cc1 (stereo not drawn) | 0 | -4 | -3 | -42 | -25 | · | ·
O=C1NN=COc2ccccc21 | 21* | -4 | -4 | 6 | -3 | -12 | 11
CC(=O)c1cc(-c2ccc(F)cc2)n(CCC(=O)NC(C)(C)C)c1C | 20* | 0 | 1 | -3 | 3 | 2 | -2
CC(C)CNC(=O)OCc1cn(Cc2ccccc2F)nn1 | · | · | 7 | · | 7 | · | ·
Cc1cc(C)c2c(ccc3ccccc32)n1 | -4 | -1 | 2 | -4 | 4 | · | ·
